What is called IC50 is the concentration that inhibits the measured activity by half.

The nature of assay [1]: Effect on calcein accumulation in multidrug resistant human 2780 AD cells at 0.25 ug/mL relative to control. It is filed as functional. Put shortly: (§1)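 Calcein (formed from calcein AM by cellular esterase) accumulated in multidrug-resistant ovarian cancer 2780 AD cells. Read in the presence of 0.25, 2.5 or 25 µg/mL test compound and expressed as % of control. Means of triplicate determinations.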

Assay [2] can be described thus: Effect on calcein accumulation in multidrug resistant human 2780 AD cells at 2.5 ug/mL relative to control. It is filed as functional. Put shortly:
as §1

Another assay relates to WI-38 VA13. Description: Cytotoxicity against human VA13 cells. It counts as cell-based. Put shortly: (§2)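 IC50 in µg/mL, taken as the mean of duplicate determinations.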
Assay [3] is described as follows: Cytotoxicity against human WI38 cells. To be noted: WI-38. It counts as cell-based. Put shortly: as §2
A short description of assay [4]: Effect on calcein accumulation in multidrug resistant human 2780 AD cells at 25 ug/mL relative to control. It is filed as functional. Put shortly: as §1
The test system of another assay is HepG2. Description: Cytotoxicity against human HepG2 cells. It is filed as cell-based. Put shortly: as §2
Assay [5] relates to A549. Description: Inhibition of ICAM1 induction in human A549 cells. It counts as functional, cell-based. Put shortly:
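A549 cells pretreated 1 h with a range of test concentrations, then stimulated with IL-1α for 6 h. Surface ICAM-1 detected with primary and secondary antibodies plus enzyme substrate, absorbance at 415 nm. Triplicate cultures, IC50 derived.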

Assay [6] has as its system A549. Description: Cytotoxicity against human A549 cells by MTT assay. It counts as cell-based. Put shortly: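 A549 cells exposed to serial dilutions for 24 h. Viability (%) read by MTT and used to derive IC50. Triplicate cultures.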
Assay [7] can be described thus: Effect on calcein accumulation in multidrug resistant human 2780 AD cells at 0.25 ug/mL relative to verapamil. It is filed as functional.
A short description of assay [8]: Effect on calcein accumulation in multidrug resistant human 2780 AD cells at 25 ug/mL relative to verapamil. It is filed as functional.
The nature of assay [9]: Effect on calcein accumulation in multidrug resistant human 2780 AD cells at 2.5 ug/mL relative to verapamil. It counts as functional.

Structures are written as SMILES. In brackets after ≈: the same amount, converted by molar mass.

For `C[C@]12C(=O)C[C@H]3[C@@H](C=CC4=CC(=O)CC[C@@]43C)[C@@H]1CC[C@@H]2C(=O)CO`, the Activity in assay [1] was 110%; in [2], 105%; in [4], 140%. The IC50 in the assay with WI-38 VA13 was 87.7 µg/mL (≈ 256 µM); in assay [3] it was 48.1 µg/mL (≈ 140 µM); with HepG2 it was 94.9 µg/mL (≈ 277 µM).

For `CC(=O)[C@]12O[C@H]1C[C@H]1[C@@H]3C=CC4=CC(=O)CC[C@]4(C)[C@H]3C[C@@H](O)[C@@]12C`, the Activity is on record as 103% in assay [1], 108% in assay [2] and 99% in assay [4]. Also, the half-maximal inhibitory concentration (IC50) with WI-38 VA13 is 73.1 µg/mL (≈ 213 µM); in [3] it was 51.1 µg/mL (≈ 149 µM); in the assay with A549 [5], greater than 100 µM; with A549 [6] it was greater than 100 µM; with HepG2, 62.1 µg/mL (≈ 181 µM).

With `C[C@@H](O)[C@H]1CC[C@H]2[C@@H]3C=CC4=CC(=O)CC[C@]4(C)[C@H]3CC(=O)[C@]12C`, the Activity was 120% in assay [7]; 116% in assay [1]; 127% in assay [2]; 93% in assay [8]; 138% in assay [4]; 117% in assay [9]. Besides, the half-inhibitory concentration (IC50) in the assay with WI-38 VA13 is 57.4 µg/mL (≈ 175 µM); in assay [3], 66.4 µg/mL (≈ 202 µM); in the assay on A549 [5] (read-out: IC50), greater than 300 µM; in the assay on A549 [6] (read-out: IC50), greater than 300 µM; in the assay on HepG2, 49.2 µg/mL (≈ 150 µM).

For `CC(=O)C1=CC[C@H]2[C@@H]3C=CC4=CC(=O)CC[C@]4(C)[C@H]3C[C@@H](O)[C@]12C` [NERIDIENONE A], the Activity is 109% in assay [1], 92% in [2] and 107% in assay [4]. Also, the concentration for half-maximal inhibition (IC50) with WI-38 VA13 came to 0.68 µg/mL (≈ 2.08 µM); in [3], 4.9 µg/mL (≈ 15 µM); in the assay with A549 [5] (read-out: IC50) it was 7 µM; in the assay with A549 [6] (read-out: IC50), 53.1 µM; in the assay with HepG2 it was 2.5 µg/mL (≈ 7.66 µM).

As to `C[C@]12C(=O)C[C@H]3[C@@H](C=CC4=CC(=O)CC[C@@]43C)[C@@H]1CC[C@@H]2[C@H](O)CO` [NERIDIENONE B], the Activity in assay [7] is on record as 113%; in assay [1], 110%; in assay [2], 154%; in [8], 100%; in [4], 148%; in assay [9] it was 141%. The IC50 in the assay on WI-38 VA13 was greater than 100 µg/mL; in [3] it was 73.5 µg/mL (≈ 213 µM); with HepG2, greater than 100 µg/mL.

`COc1ccc(CCN(C)CCCC(C#N)(c2ccc(OC)c(OC)c2)C(C)C)cc1OC` (stereo not given) [VERAPAMIL]: the Activity in assay [1] was 97%; in assay [2], 109%; in assay [4], 148%.

Source of the values: ChEMBL document CHEMBL1138406, “Bioactive pregnanes from Nerium oleander” (J Nat Prod, 2007).
